Test results reported in ChEMBL document CHEMBL1137414, “3'-Substituted 7-halogenoindirubins, a new class of cell death inducing agents” (J Med Chem, 2006).

Experiments:
SH-SY5Y [1] = assay: Survival of human SH-SY5Y cells at 25 uM by MTS reduction assay; type: functional, cell-based; details: for viability at 25 µM: Homo sapiens, SH-SY5Y, read-out: Survival
How it was run: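 Viability was read by MTS reduction and expressed as percent of untreated cells, as the average ± SE of three independent measurements, representative of two independent experiments.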

[2] = biological target: Cyclin-dependent kinase 5/CDK5 activator 1 (Homo sapiens, UniProt Q00535); assay: (§1) Inhibition of mammalian CDK5/p25; type: protein-complex assay
Chain of Cyclin-dependent kinase 5/CDK5 activator 1 (Homo sapiens, UniProt Q00535) (Q00535 whole entry, the tested form may be a part): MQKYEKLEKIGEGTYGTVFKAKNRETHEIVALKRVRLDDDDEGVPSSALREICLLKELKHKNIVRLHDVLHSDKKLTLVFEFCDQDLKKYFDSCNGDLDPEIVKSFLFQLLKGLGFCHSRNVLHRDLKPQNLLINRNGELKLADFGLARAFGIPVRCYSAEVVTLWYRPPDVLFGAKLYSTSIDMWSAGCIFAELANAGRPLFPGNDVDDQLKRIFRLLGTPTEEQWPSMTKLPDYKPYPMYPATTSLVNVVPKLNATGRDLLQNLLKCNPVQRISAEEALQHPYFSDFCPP
Chain of Cyclin-dependent kinase 5/CDK5 activator 1 (Homo sapiens, UniProt Q00535) (Q15078 whole entry, further chain, the tested form may be a part): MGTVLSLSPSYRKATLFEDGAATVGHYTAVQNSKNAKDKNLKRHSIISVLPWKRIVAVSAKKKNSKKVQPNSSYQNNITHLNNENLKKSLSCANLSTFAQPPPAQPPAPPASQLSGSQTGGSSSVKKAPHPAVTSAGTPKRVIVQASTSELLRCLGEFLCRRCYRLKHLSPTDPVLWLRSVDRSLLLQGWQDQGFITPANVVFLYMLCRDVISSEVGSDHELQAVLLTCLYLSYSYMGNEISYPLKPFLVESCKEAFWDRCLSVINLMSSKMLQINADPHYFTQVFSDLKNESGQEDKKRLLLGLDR
How it was run: (§2)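 Recombinant CDK5 and p25, each expressed in E. coli as GST fusions and affinity-purified on glutathione agarose, mixed in equal amounts. Phosphate incorporation onto P81 paper read by scintillation counting, blank subtracted. Activity taken as % of uninhibited. IC50 from dose-response curves.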

[3] = Inhibition of starfish CDK1/cyclin B in presence of 15 uM ATP; set-up: species or system Marthasterias glacialis
SH-SY5Y [4] = assay: Death of human SH-SY5Y cells in presence of 20 uM Q-VD-OPh by MTS reduction assay; type: functional, cell-based; details: Homo sapiens, SH-SY5Y
SH-SY5Y [5] = assay: Survival of human SH-SY5Y cells after 48 hrs by MTS reduction assay; type: functional, cell-based
SH-SY5Y [6] = assay: Survival of human SH-SY5Y cells after 24 hrs by MTS reduction assay; type: functional, cell-based
SH-SY5Y [7] = assay: Death of human SH-SY5Y cells in absence of 20 uM Q-VD-OPh by MTS reduction assay; type: functional, cell-based; details: Homo sapiens, SH-SY5Y; read-out: IC50
[8] = biological target: Cyclin-dependent kinase 5/CDK5 activator 1 (Homo sapiens, UniProt Q00535+Q15078); assay: as §1; type: protein-complex assay; how it was run: as §2
Chain of Cyclin-dependent kinase 5/CDK5 activator 1 (Homo sapiens, UniProt Q00535+Q15078) (Q00535 whole entry): as the sequence (Q00535 whole entry, the tested form may be a part) above
Chain of Cyclin-dependent kinase 5/CDK5 activator 1 (Homo sapiens, UniProt Q00535+Q15078) (Q15078 whole entry): as the sequence (Q15078 whole entry, further chain, the tested form may be a part) above

SH-SY5Y [9] = assay: Death of human SH-SY5Y cells at 25 uM after 48 hrs by LDH release assay; type: functional
How it was run: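 SH-SY5Y human neuroblastoma cells were grown in DMEM with 2 mM L-glutamine, antibiotics and 10% FCS at 37 °C under 5% CO2. […] Lactate dehydrogenase release was measured 48 h after addition and expressed as percent cell death.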

| SMILES | viability at 25 µM (SH-SY5Y [1]) | IC50 [2] | IC50 [3] | also measured |
| --- | --- | --- | --- | --- |
| CC(=O)O/N=C1/C(c2c(O)n(C)c3c(Br)cccc23)=Nc2ccccc21 | 95% | > 100 µM | 70 µM |  |
| CN(C)CCO/N=C1/C(c2c(O)n(C)c3c(Br)cccc23)=Nc2ccccc21 |  |  |  | IC50 (SH-SY5Y [4]): > 25 µM; IC50 (SH-SY5Y [5]; sh-sy5y): 5.5 µM; Survival (SH-SY5Y [1]): 49%; IC50 (SH-SY5Y [6]; sh-sy5y): > 25 µM; IC50 (SH-SY5Y [7]): 6.4 µM; IC50 [8]: > 10 µM; Activity (SH-SY5Y [9]): 33% |
| Oc1[nH]c2c(Br)cccc2c1C1=Nc2ccccc2/C1=N\OCCN1CCCC1 |  |  |  | IC50 (SH-SY5Y [4]): > 25 µM; IC50 (SH-SY5Y [5]; sh-sy5y): 2.3 µM; Survival (SH-SY5Y [1]): 13%; IC50 (SH-SY5Y [6]; sh-sy5y): 3.6 µM; IC50 (SH-SY5Y [7]): 2 µM; IC50 [8]: > 10 µM; Activity (SH-SY5Y [9]): 14% |
| CCN(CC)CCO/N=C1/C(c2c(O)[nH]c3c(Br)cccc23)=Nc2ccccc21 |  |  |  | Survival (SH-SY5Y [1]): 49%; IC50 [8]: > 10 µM |
| O=C1C(c2c(O)[nH]c3c(F)cccc23)=Nc2ccccc21 | 70% | ≥ 10 µM | 10 µM |  |
| O=Nc1c(-c2c(O)[nH]c3ccccc23)[nH]c2ccccc12 [INDIRUBIN-3-MONOXIME] | 27% |  |  | IC50 (SH-SY5Y [4]): > 25 µM; IC50 (SH-SY5Y [5]; Homo sapiens, SH-SY5Y, 48 h): 12 µM; IC50 (SH-SY5Y [6]; Homo sapiens, SH-SY5Y, 24 h): > 25 µM; IC50 (SH-SY5Y [7]): 13 µM; Activity (SH-SY5Y [9]): 33% |
| CC(=O)O/N=C1/C(c2c(O)n(C)c3c(Cl)cccc23)=Nc2ccccc21 | 96% | > 100 µM | > 10 µM |  |
| CO/N=C1/C(c2c(O)n(C)c3c(F)cccc23)=Nc2ccccc21 | 107% | > 100 µM | > 10 µM |  |
| Cl.Oc1[nH]c2c(Br)cccc2c1C1=Nc2ccccc2/C1=N\OCCN1CCOCC1 |  | > 10 µM | > 100 µM | Survival (SH-SY5Y [1]): 76% |
| Cn1c(O)c(C2=Nc3ccccc3C2=O)c2cccc(Cl)c21 | 94% | > 100 µM | > 10 µM |  |
| CCN(CC)CCO/N=C1/C(c2c(O)n(C)c3c(Br)cccc23)=Nc2ccccc21 |  |  |  | Survival (SH-SY5Y [1]): 83%; IC50 [8]: > 10 µM |
| CC(=O)O/N=C1/C(c2c(O)[nH]c3c(Cl)cccc23)=Nc2ccccc21 | 89% | > 100 µM | > 10 µM |  |
| Cl.Cn1c(O)c(C2=Nc3ccccc3/C2=N\OCCN2CCOCC2)c2cccc(Br)c21 | 90% | > 10 µM | > 10 µM |  |
| CO/N=C1/C(c2c(O)n(C)c3c(Cl)cccc23)=Nc2ccccc21 | 99% | > 100 µM | > 10 µM |  |
| Oc1[nH]c2c(Br)cccc2c1C1=Nc2ccccc2/C1=N\OCCBr | 87% | 25 µM | > 100 µM |  |
| CO/N=C1/C(c2c(O)[nH]c3c(Br)cccc23)=Nc2ccccc21 | 97% | > 100 µM | > 100 µM |  |
| CCN(CC)CCO/N=C1/C(c2c(O)n(C)c3c(Br)cccc23)=Nc2ccccc21.Cl |  | > 10 µM | > 10 µM | IC50 (SH-SY5Y [4]): > 25 µM; Survival (SH-SY5Y [1]): 15%; IC50 (SH-SY5Y [7]): 18 µM; Activity (SH-SY5Y [9]): 58% |
| Cn1c(O)c(C2=Nc3ccccc3C2=O)c2ccccc21 | 98% |  | 100 µM |  |
| CO/N=C1\C(c2c(O)[nH]c3ccccc23)=Nc2ccccc21 | 86% | 0.4 µM | 1.4 µM |  |
| O=C1Nc2ccccc2/C1=C1/Nc2ccccc2C1=O [INDIRUBIN] | 104% |  |  |  |
| Cn1c(O)c(-c2[nH]c3ccccc3c2N=O)c2cccc(F)c21 | 99% | > 100 µM | > 100 µM |  |
| CCN(CC)CCO/N=C1/C(c2c(O)[nH]c3c(Br)cccc23)=Nc2ccccc21.Cl (stereo in doubt; 13ls) |  |  |  | Survival (SH-SY5Y [1]): 72%; IC50 [8]: > 10 µM |
| Oc1[nH]c2c(Br)cccc2c1C1=Nc2ccccc2/C1=N\OCCn1ccnc1 |  |  |  | Survival (SH-SY5Y [1]): 59%; IC50 [8]: > 10 µM |
| CO/N=C1/C(c2c(O)n(C)c3c(Br)cccc23)=Nc2ccccc21 | 100% | > 100 µM | > 100 µM |  |
| O=Nc1c(-c2c(O)[nH]c3c(F)cccc23)[nH]c2ccccc12 | 46% | 0.51 µM | 1.5 µM |  |
| Cn1c(O)c(-c2[nH]c3ccccc3c2N=O)c2cccc(I)c21 | 74% | > 100 µM | > 100 µM |  |
| Cn1c(O)c(C2=Nc3ccccc3/C2=N\OCCBr)c2cccc(Br)c21 | 99% | > 10 µM | > 10 µM |  |

| SMILES | viability at 25 µM (SH-SY5Y [1]) | IC50 [2] | IC50 [3] | also measured |
| --- | --- | --- | --- | --- |
| Cn1c(O)c(-c2[nH]c3ccccc3c2N=O)c2cccc(Br)c21 | 84% | > 100 µM | > 100 µM |  |
| CC(=O)O/N=C1/C(c2c(O)[nH]c3c(I)cccc23)=Nc2ccccc21 | 67% | > 100 µM | > 10 µM |  |
| CC(=O)O/N=C1/C(c2c(O)[nH]c3c(F)cccc23)=Nc2ccccc21 | 39% | > 100 µM | 15 µM |  |
| CO/N=C1/C(c2c(O)[nH]c3c(Cl)cccc23)=Nc2ccccc21 | 97% | > 100 µM | > 10 µM |  |
| Cn1c(O)c(-c2[nH]c3ccccc3c2N=O)c2cccc(Cl)c21 | 94% | > 100 µM | > 100 µM |  |
| Cn1c(O)c(C2=Nc3ccccc3C2=O)c2cccc(Br)c21 | 98% | > 100 µM | 100 µM |  |
| O=Nc1c(-c2c(O)[nH]c3c(I)cccc23)[nH]c2ccccc12 | 64% | 77 µM | 66 µM |  |
| CO/N=C1/C(c2c(O)n(C)c3c(I)cccc23)=Nc2ccccc21 | 99% | > 100 µM | > 10 µM |  |
| O=C1C(c2c(O)[nH]c3c(I)cccc23)=Nc2ccccc21 | 96% | > 100 µM | > 10 µM |  |
| Cn1c(O)c(C2=Nc3ccccc3C2=O)c2cccc(I)c21 |  | > 100 µM | > 10 µM | Survival (SH-SY5Y [1]; sh-sy5y): 93% |
| CO/N=C1/C(c2c(O)[nH]c3c(F)cccc23)=Nc2ccccc21 | 105% | > 100 µM | > 10 µM |  |
| CCN(CC)C(=O)O/N=C1/C(c2c(O)[nH]c3c(Br)cccc23)=Nc2ccccc21 | 106% | > 100 µM | > 100 µM |  |
| O=C1C(c2c(O)[nH]c3c(Cl)cccc23)=Nc2ccccc21 | 92% | > 100 µM | > 10 µM |  |
| CO/N=C1/C(c2c(O)[nH]c3c(I)cccc23)=Nc2ccccc21 | 84% | > 100 µM | > 10 µM |  |
| O=C1Nc2cc(Br)ccc2/C1=C1/Nc2ccccc2/C1=N\O [6BIO] | 5% |  |  | Activity (SH-SY5Y [9]): 80% |
| O=C1Nc2ccc(Br)cc2/C1=C1/Nc2ccccc2/C1=N\O [INDIRUBIN 2] | 13% | 0.028 µM | 0.045 µM | IC50 (SH-SY5Y [4]): 23 µM; IC50 (SH-SY5Y [5]; Homo sapiens, SH-SY5Y, 48 h): 12 µM; IC50 (SH-SY5Y [6]; Homo sapiens, SH-SY5Y, 24 h): 18 µM; IC50 (SH-SY5Y [7]): 13 µM; Activity (SH-SY5Y [9]): 59% |
| CC(=O)O/N=C1/C(c2c(O)[nH]c3c(Br)cccc23)=Nc2ccccc21 | 61% | > 100 µM | > 100 µM |  |
| Cn1c(O)c(C2=Nc3ccccc3/C2=N\OCCn2ccnc2)c2cccc(Br)c21 | 85% | > 10 µM | > 10 µM |  |
| Cn1c(O)c(C2=Nc3ccccc3/C2=N\OCCN2CCOCC2)c2cccc(Br)c21 |  |  |  | Survival (SH-SY5Y [1]): 98%; IC50 [8]: > 10 µM |
| CC(=O)O/N=C1/C(c2c(O)n(C)c3c(I)cccc23)=Nc2ccccc21 | 82% | > 100 µM | > 10 µM |  |
| CC(=O)O/N=C1\C(c2c(O)[nH]c3ccccc23)=Nc2ccccc21 | 36% | 0.7 µM |  |  |
| CCN(CC)C(=O)O/N=C1/C(c2c(O)n(C)c3c(Br)cccc23)=Nc2ccccc21 | 105% | > 10 µM | > 10 µM |  |
| Cn1c(O)c(-c2[nH]c3ccccc3c2N=O)c2ccccc21 | 100% |  | 73 µM |  |
| Oc1[nH]c2c(Br)cccc2c1C1=Nc2ccccc2/C1=N\OCCN1CCOCC1 |  |  |  | Survival (SH-SY5Y [1]): 98%; IC50 [8]: > 10 µM |
| CC(=O)O/N=C1/C(c2c(O)n(C)c3c(F)cccc23)=Nc2ccccc21 | 105% | > 100 µM | > 10 µM |  |
| Cn1c(O)c(C2=Nc3ccccc3C2=O)c2cccc(F)c21 | 101% | > 100 µM | > 10 µM |  |
| O=C1C(c2c(O)[nH]c3c(Br)cccc23)=Nc2ccccc21 | 92% | > 100 µM | > 100 µM |  |
